# Measured values reported in ChEMBL document CHEMBL4033772, “New Class of Antitrypanosomal Agents Based on Imidazopyridines” (ACS Med Chem Lett, 2017).
# Active and inactive are the calls of the source. The calls are words filed in the database; no cut-off is given here.
# Tested on: Trypanosoma cruzi
# Assay: Antitrypanosomal activity against Trypanosoma cruzi Tulahuen amastigotes infected in mouse 3T3 cells after 6 days by beta galactosidase reporter asay
# Assay type: functional, cell-based
# Conditions: NIH3T3, 144 h
SMILES,EC50,EC90
O=C(Nc1ccn2cc(-c3ccc(F)c(F)c3)nc2n1)N1CC[C@H](F)C1,2.53 µM,> 20 µM
O=C(Nc1cc2nc(-c3ccc(F)c(F)c3)cn2cn1)N1CC[C@H](F)C1,0.09 µM,0.15 µM
O=C(Nc1ccn2cc(-c3ccccc3)nc2c1)N1CCCCC1,2.75 µM,12.3 µM
O=C(Nc1ccn2cc(-c3ccc(F)c(F)c3)nc2c1)c1cccnc1Cl,7.34 µM,> 20 µM
O=C(Nc1ccn2cc(-c3ccccc3)nc2c1)N1CC[C@H](F)C1,1.08 µM,1.73 µM
O=C(Nc1ccn2cc(-c3cccc(F)c3F)nc2c1)N1CCCCC1,1 µM,1.58 µM
O=C(Nc1ccn2cc(-c3nccs3)nc2c1)N1CC[C@H](F)C1,> 20 µM,> 20 µM

# Tested on: Trypanosoma brucei brucei
# Assay: Antitrypanosomal activity against Trypanosoma brucei brucei BF427 after 48 hrs by Alamar Blue-based assay
# Assay type: functional
# Conditions: BF427, 48 h
SMILES,EC50,EC90
O=C(Nc1ccn2cc(-c3ccc(F)c(F)c3)nc2n1)N1CC[C@H](F)C1,> 20 µM,> 20 µM
O=C(Nc1cc2nc(-c3ccc(F)c(F)c3)cn2cn1)N1CC[C@H](F)C1,0.02 µM,0.05 µM
O=C(Nc1ccn2cc(-c3ccccc3)nc2c1)N1CCCCC1,2.51 µM,4.2 µM
O=C(Nc1ccn2cc(-c3ccc(F)c(F)c3)nc2c1)c1cccnc1Cl,> 20 µM,> 20 µM
O=C(Nc1ccn2cc(-c3ccccc3)nc2c1)N1CC[C@H](F)C1,0.62 µM,0.77 µM
O=C(Nc1ccn2cc(-c3cccc(F)c3F)nc2c1)N1CCCCC1,0.72 µM,0.87 µM
O=C(Nc1ccn2cc(-c3nccs3)nc2c1)N1CC[C@H](F)C1,> 20 µM,> 20 µM

# Tested on: not listed separately
# Assay: Cytotoxicity against human CRL8155 cells after 48 hrs by Alamar Blue-based assay
# Assay type: cell-based
# Conditions: CRL8155, 48 h
# Outline: (§1)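 Cytotoxicity tested against human lymphoblasts CRL-8155 and hepatocytes HepG2. Highest concentration tested was 50 µM.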
row,SMILES,EC50
1,O=C(Nc1ccn2cc(-c3ccc(F)c(F)c3)nc2n1)N1CC[C@H](F)C1,> 50 µM
2,O=C(Nc1cc2nc(-c3ccc(F)c(F)c3)cn2cn1)N1CC[C@H](F)C1,> 50 µM
3,O=C(Nc1ccn2cc(-c3ccccc3)nc2c1)N1CCCCC1,> 50 µM
4,O=C(Nc1ccn2cc(-c3ccc(F)c(F)c3)nc2c1)c1cccnc1Cl,> 50 µM
5,O=C(Nc1ccn2cc(-c3ccccc3)nc2c1)N1CC[C@H](F)C1,44.6 µM
6,O=C(Nc1ccn2cc(-c3cccc(F)c3F)nc2c1)N1CCCCC1,> 50 µM
7,O=C(Nc1ccn2cc(-c3nccs3)nc2c1)N1CC[C@H](F)C1,> 50 µM

# Tested on: HepG2
# Assay: Cytotoxicity against human HepG2 cells after 48 hrs by Alamar Blue-based assay
# Assay type: cell-based
# Conditions: HepG2, 48 h
# Outline: as §1
row,SMILES,EC50
1,O=C(Nc1ccn2cc(-c3ccc(F)c(F)c3)nc2n1)N1CC[C@H](F)C1,> 50 µM
2,O=C(Nc1cc2nc(-c3ccc(F)c(F)c3)cn2cn1)N1CC[C@H](F)C1,> 50 µM
3,O=C(Nc1ccn2cc(-c3ccccc3)nc2c1)N1CCCCC1,> 50 µM
4,O=C(Nc1ccn2cc(-c3ccc(F)c(F)c3)nc2c1)c1cccnc1Cl,> 50 µM
5,O=C(Nc1ccn2cc(-c3ccccc3)nc2c1)N1CC[C@H](F)C1,> 50 µM
6,O=C(Nc1ccn2cc(-c3cccc(F)c3F)nc2c1)N1CCCCC1,> 50 µM
7,O=C(Nc1ccn2cc(-c3nccs3)nc2c1)N1CC[C@H](F)C1,> 50 µM

# Tested on: not listed separately
# Assay: Half life in mouse liver microsomes by LC-MS/MS method
# Assay type: ADME, microsome
# Conditions: not given
# Outline: (§2)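 Incubation with mouse liver microsomes, run in duplicate. Testosterone and dextromethorphan included as controls in each assay.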
row,SMILES,half-life
1,O=C(Nc1cc2nc(-c3ccc(F)c(F)c3)cn2cn1)N1CC[C@H](F)C1,> 1 h

# Tested on: Liver
# Assay: Stability of the compound in mouse liver microsomes assessed as compound remaining by LC-MS/MS method
# Assay type: ADME, microsome
# Conditions: not given
# Outline: as §2
row,SMILES,Stability
1,O=C(Nc1cc2nc(-c3ccc(F)c(F)c3)cn2cn1)N1CC[C@H](F)C1,96%

# Tested on: not listed separately
# Assay: Solubility of the compound in PBS at pH 7.4 at 50 uM after overnight incubation by LC-MS/MS method
# Assay type: physicochemical
# Conditions: not given
# Outline: (§3)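 Solubility measured at pH 7.4, 6.5 and 2.0.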
row,SMILES,solubility at 50 µM
1,O=C(Nc1cc2nc(-c3ccc(F)c(F)c3)cn2cn1)N1CC[C@H](F)C1,2.1 µM

# Tested on: not listed separately
# Assay: Solubility of the compound in PBS at pH 6.5 at 50 uM after overnight incubation by LC-MS/MS method
# Assay type: physicochemical
# Conditions: not given
# Outline: as §3
row,SMILES,solubility at 50 µM
1,O=C(Nc1ccn2cc(-c3ccc(F)c(F)c3)nc2n1)N1CC[C@H](F)C1,42 µM
2,O=C(Nc1cc2nc(-c3ccc(F)c(F)c3)cn2cn1)N1CC[C@H](F)C1,2.4 µM

# Tested on: not listed separately
# Assay: Solubility of the compound in HCl at pH 2.0 at 50 uM after overnight incubation by LC-MS/MS method
# Assay type: physicochemical
# Conditions: not given
# Outline: as §3
row,SMILES,solubility at 50 µM
1,O=C(Nc1cc2nc(-c3ccc(F)c(F)c3)cn2cn1)N1CC[C@H](F)C1,1.6 µM

# Tested on: not listed separately
# Assay: Protein binding in Swiss Webster mouse plasma assessed as drug recovery at 2 uM by LC-MS/MS analysis
# Assay type: ADME, cell-free
# Conditions: read-out: Drug recovery
# Outline: (§4)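 Plasma protein binding measured in 100% mouse plasma, giving % recovery and % fraction unbound. Propranolol control included in every experiment.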
row,SMILES,recovery at 2 µM
1,O=C(Nc1ccn2cc(-c3ccc(F)c(F)c3)nc2n1)N1CC[C@H](F)C1,49%
2,O=C(Nc1cc2nc(-c3ccc(F)c(F)c3)cn2cn1)N1CC[C@H](F)C1,56.1%

# Tested on: not listed separately
# Assay: Fraction unbound in Swiss Webster mouse plasma at 2 uM by LC-MS/MS analysis
# Assay type: ADME, cell-free
# Conditions: not given
# Outline: as §4
row,SMILES,fraction unbound at 2 µM
1,O=C(Nc1ccn2cc(-c3ccc(F)c(F)c3)nc2n1)N1CC[C@H](F)C1,0.081
2,O=C(Nc1cc2nc(-c3ccc(F)c(F)c3)cn2cn1)N1CC[C@H](F)C1,0.099

# Tested on: not listed separately
# Assay: Drug level in Swiss Webster mouse brain at 5 mg/kg, ip after 1 hr by LC-MS/MS analysis
# Assay type: ADME, organism-based
# Conditions: read-out: Drug uptake
# Outline: (§5)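 Mice in groups of three got a single 5 mg/kg ip dose. Animals were sacrificed 1 h postdose, and brain and plasma were collected for analysis. Brain:plasma ratio was calculated from the mean concentrations.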
row,SMILES,concentration at 1 h
1,O=C(Nc1cc2nc(-c3ccc(F)c(F)c3)cn2cn1)N1CC[C@H](F)C1,1.12 µM

# Tested on: not listed separately
# Assay: Plasma concentration in Swiss Webster mouse at 5 mg/kg, ip after 1 hr by LC-MS/MS analysis
# Assay type: ADME, organism-based
# Conditions: not given
# Outline: as §5
row,SMILES,concentration at 1 h
1,O=C(Nc1cc2nc(-c3ccc(F)c(F)c3)cn2cn1)N1CC[C@H](F)C1,1.31 µM

# Tested on: not listed separately
# Assay: Ratio of drug level in Swiss Webster mouse brain to plasma at 5 mg/kg, ip measured after 1 hr by LC-MS/MS analysis
# Assay type: ADME, organism-based
# Conditions: read-out: BPR
# Outline: as §5
row,SMILES,Kp at 1 h
1,O=C(Nc1cc2nc(-c3ccc(F)c(F)c3)cn2cn1)N1CC[C@H](F)C1,0.856

# Tested on: not listed separately
# Assay: Cmax in Swiss Webster mouse at 50 mg/kg, po by LC-MS/MS analysis
# Assay type: ADME, organism-based
# Parameters: dose 50 mg/kg, route oral
# Conditions: in vivo
# Outline: (§6)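 Oral single dose of 50 mg/kg to mice (n=3). Blood sampled at time points up to 24 h. Cmax and AUC reported as average ± SEM.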
row,SMILES,Cmax
1,O=C(Nc1cc2nc(-c3ccc(F)c(F)c3)cn2cn1)N1CC[C@H](F)C1,5.7 µM

# Tested on: not listed separately
# Assay: AUC in Swiss Webster mouse at 50 mg/kg, po by LC-MS/MS analysis
# Assay type: ADME, organism-based
# Conditions: in vivo
# Outline: as §6
row,SMILES,AUC
1,O=C(Nc1cc2nc(-c3ccc(F)c(F)c3)cn2cn1)N1CC[C@H](F)C1,59.8 µM·h

# Tested on: Trypanosoma cruzi
# Assay: Antitrypanosomal activity against bioluminescent PpyRE9h expressing Trypanosoma cruzi Tulahuen […] infected subcutaneously in BALB/c mouse assessed as suppression of Trypanosoma cruzi infection at 50 mg/kg, po twice daily for 5 days measured after 6 weeks by IVIS imaging analysis
# Assay type: functional, organism-based
# Conditions: not given
# Outline: (§7)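 Balb/c mice infected SC on day 0 with 2x10^4 T. cruzi Tulahuen trypomastigotes expressing red-shifted luciferase (PpyRE9h). Oral dosing at 50 mg/kg twice daily on days 7-11 post-infection. D-luciferin (120 mg/kg) injected SC, mice anesthetized and imaged by IVIS 10-15 min later, at time points out to 42 days. Mice observed for toxicity.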
row,SMILES,Activity
1,O=C(Nc1cc2nc(-c3ccc(F)c(F)c3)cn2cn1)N1CC[C@H](F)C1,Active

# Tested on: not listed separately
# Assay: Plasma concentration in BALB/c mouse subcutaneously infected with bioluminescent PpyRE9h expressing Trypanosoma cruzi Tulahuen […] at 50 mg/kg, po twice daily measured 1 hr post seventh dose
# Assay type: ADME, organism-based
# Conditions: not given
# Outline: (§8)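 Infected Balb/c mice on the twice-daily 50 mg/kg oral regimen. Tail blood collected at the 7th dose, immediately before and 1 h and 6 h after administration (n=3).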
row,SMILES,concentration at 1 h
1,O=C(Nc1cc2nc(-c3ccc(F)c(F)c3)cn2cn1)N1CC[C@H](F)C1,9 µM

# Tested on: not listed separately
# Assay: Plasma concentration in BALB/c mouse subcutaneously infected with bioluminescent PpyRE9h expressing Trypanosoma cruzi Tulahuen tryptomastigotes at 50 mg/kg, po twice daily measured 6 hrs post seventh dose
# Assay type: ADME, organism-based
# Conditions: not given
# Outline: as §8
row,SMILES,concentration at 6 h
1,O=C(Nc1cc2nc(-c3ccc(F)c(F)c3)cn2cn1)N1CC[C@H](F)C1,5.8 µM

# Tested on: Mus musculus
# Assay: Toxicity in BALB/c mouse infected with bioluminescent PpyRE9h expressing Trypanosoma cruzi Tulahuen […] at 50 mg/kg, po twice daily for 5 days measured after 6 weeks
# Assay type: organism-based
# Conditions: in vivo, 1008 h
# Outline: as §7
row,SMILES,Activity
1,O=C(Nc1cc2nc(-c3ccc(F)c(F)c3)cn2cn1)N1CC[C@H](F)C1,Non-Toxic

# Tested on: not listed separately
# Assay: Plasma concentration in BALB/c mouse subcutaneously infected with bioluminescent PpyRE9h expressing Trypanosoma cruzi Tulahuen […] at 50 mg/kg, po twice daily measured immediately before seventh dose
# Conditions: not given
row,SMILES,concentration at 0 hr
1,O=C(Nc1cc2nc(-c3ccc(F)c(F)c3)cn2cn1)N1CC[C@H](F)C1,4.8 µM
